Tests used:
CYP3A4 = CYP3A4 (Homo sapiens, UniProt P08684); test: Inhibition of CYP3A4 (unknown origin) at 10 uM relative to control; type: ADME
hERG (KCNH2) = hERG (KCNH2) (Homo sapiens, UniProt Q12809); test: Displacement of [35S]MK-499 from human ERG at 10 uM relative to control; details: probe [35S]MK-499
In short: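 hERG binding assessed by displacement of [35S]MK-499; percent inhibition at 10 μM test compound.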

[1] = target: T1, Nuclear receptor subfamily 1 group I member 2 (Homo sapiens, UniProt O75469); test: Activation of PXR (unknown origin)
T1 sequence (O75469 whole entry): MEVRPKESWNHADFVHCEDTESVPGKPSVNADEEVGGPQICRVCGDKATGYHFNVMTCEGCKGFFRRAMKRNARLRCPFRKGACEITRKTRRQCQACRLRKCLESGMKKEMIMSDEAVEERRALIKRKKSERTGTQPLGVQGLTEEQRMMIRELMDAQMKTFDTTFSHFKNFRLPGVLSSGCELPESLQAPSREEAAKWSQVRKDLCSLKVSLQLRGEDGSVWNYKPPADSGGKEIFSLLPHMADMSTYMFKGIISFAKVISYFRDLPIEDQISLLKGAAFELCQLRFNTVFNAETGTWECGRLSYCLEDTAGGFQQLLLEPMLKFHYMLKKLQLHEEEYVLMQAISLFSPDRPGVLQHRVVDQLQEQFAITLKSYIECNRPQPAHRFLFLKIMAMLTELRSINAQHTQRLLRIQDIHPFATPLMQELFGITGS

[2] = target: T2, Voltage-dependent N-type calcium channel subunit alpha-1B (Homo sapiens, UniProt Q00975); test: Inhibition of Cav2.2-mediated calcium influx in HEK cells by FLIPR assay; type: cell-based, HEK293
In short: (§1)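 Cav2.2 calcium-influx FLIPR assay; compounds screened for percent inhibition at single concentration, active ones titrated for IC50; values averaged over n ≥ 3.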
Target sequence in this assay (Q00975 whole entry): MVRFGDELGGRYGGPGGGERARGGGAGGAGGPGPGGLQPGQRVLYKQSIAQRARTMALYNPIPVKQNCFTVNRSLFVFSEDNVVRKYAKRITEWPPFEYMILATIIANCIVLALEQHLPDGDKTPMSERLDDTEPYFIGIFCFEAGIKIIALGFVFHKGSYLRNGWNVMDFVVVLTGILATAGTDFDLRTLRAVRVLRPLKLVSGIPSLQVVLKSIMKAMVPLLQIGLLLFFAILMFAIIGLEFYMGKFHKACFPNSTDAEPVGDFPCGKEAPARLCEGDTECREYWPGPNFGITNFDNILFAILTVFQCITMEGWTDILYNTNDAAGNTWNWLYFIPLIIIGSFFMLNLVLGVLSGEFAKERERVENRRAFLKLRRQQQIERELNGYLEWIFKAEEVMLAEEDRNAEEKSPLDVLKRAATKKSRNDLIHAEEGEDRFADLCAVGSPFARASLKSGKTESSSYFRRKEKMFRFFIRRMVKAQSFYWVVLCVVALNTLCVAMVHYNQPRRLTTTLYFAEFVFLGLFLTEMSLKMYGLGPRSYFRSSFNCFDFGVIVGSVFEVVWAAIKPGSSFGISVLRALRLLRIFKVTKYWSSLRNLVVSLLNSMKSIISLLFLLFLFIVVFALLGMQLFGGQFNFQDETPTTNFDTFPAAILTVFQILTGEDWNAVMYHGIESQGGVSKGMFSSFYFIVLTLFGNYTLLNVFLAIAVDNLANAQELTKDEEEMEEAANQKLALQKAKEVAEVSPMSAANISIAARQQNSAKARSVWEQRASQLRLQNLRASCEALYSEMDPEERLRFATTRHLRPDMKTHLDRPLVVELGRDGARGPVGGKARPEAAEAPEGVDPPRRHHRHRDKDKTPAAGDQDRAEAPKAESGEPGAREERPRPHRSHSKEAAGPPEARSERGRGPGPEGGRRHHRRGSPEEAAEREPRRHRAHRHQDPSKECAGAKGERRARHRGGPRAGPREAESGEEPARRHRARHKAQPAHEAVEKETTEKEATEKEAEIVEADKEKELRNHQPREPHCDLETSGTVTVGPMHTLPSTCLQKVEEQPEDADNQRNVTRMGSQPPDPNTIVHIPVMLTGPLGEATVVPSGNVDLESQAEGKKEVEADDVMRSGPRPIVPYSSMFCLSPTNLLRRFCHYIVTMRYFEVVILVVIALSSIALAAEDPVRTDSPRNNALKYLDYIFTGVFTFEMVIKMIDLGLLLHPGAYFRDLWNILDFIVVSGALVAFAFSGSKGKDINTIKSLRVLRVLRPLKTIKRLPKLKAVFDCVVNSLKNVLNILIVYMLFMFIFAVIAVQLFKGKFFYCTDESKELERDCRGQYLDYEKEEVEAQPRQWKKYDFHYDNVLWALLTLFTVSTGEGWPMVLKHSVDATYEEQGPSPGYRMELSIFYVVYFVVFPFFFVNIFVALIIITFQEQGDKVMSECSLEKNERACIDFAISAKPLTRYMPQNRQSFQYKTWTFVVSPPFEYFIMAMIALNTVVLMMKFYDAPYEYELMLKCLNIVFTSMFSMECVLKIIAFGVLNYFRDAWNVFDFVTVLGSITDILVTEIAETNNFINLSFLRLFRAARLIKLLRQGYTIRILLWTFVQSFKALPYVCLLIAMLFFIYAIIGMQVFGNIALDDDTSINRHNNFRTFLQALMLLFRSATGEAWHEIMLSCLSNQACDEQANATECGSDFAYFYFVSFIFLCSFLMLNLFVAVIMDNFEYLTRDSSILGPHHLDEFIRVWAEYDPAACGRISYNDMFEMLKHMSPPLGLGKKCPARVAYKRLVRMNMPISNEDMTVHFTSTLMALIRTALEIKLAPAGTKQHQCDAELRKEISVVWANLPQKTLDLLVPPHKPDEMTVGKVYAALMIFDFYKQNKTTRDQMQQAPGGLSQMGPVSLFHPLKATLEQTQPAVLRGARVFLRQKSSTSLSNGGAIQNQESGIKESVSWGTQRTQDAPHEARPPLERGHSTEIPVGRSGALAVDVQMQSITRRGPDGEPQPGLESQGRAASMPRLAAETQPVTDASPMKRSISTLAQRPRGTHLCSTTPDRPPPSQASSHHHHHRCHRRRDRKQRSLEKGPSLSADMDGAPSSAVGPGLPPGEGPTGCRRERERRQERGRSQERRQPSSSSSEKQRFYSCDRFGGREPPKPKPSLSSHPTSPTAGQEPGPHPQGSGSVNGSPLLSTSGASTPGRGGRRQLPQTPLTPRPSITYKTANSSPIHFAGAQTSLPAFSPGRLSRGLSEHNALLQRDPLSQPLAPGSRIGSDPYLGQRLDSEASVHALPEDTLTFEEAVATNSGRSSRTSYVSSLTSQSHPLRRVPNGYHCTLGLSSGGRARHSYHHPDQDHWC

Rattus norvegicus [3] = test: Antinociceptive activity in rat inflammatory pain model assessed as reversal of CFA-induced mechanical allodynia at 10 mg/kg, po after 3 hrs; type: functional
In short: (§2)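 Rats given intraplantar complete Freund's adjuvant in the hind paws to induce inflammatory pain; mechanical allodynia assessed 1 and 3 h after a single oral dose. Percent reversal per rat calculated as (postdose − predose)/(preinjury − predose), averaged over n = 6 rats.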

Rattus norvegicus [4] = test: Antinociceptive activity in rat inflammatory pain model assessed as reversal of CFA-induced mechanical allodynia at 10 mg/kg, po after 1 hr; type: functional; in short: as §2
Liver microsome [5] = test: Drug metabolism in human liver microsomes assessed as 3-(trifluoromethyl)-benzenesulfonamide level after 1 hr in presence of NADPH; type: ADME
Liver microsome [6] = test: Drug metabolism in rat liver microsomes assessed as 3-(trifluoromethyl)-benzenesulfonamide level after 1 hr in presence of NADPH; type: ADME
[7] = Metabolic stability in human liver microsomes assessed as compound remaining at 10 uM after 1 hr in presence of NADPH; type: ADME; details: read-out: Stability
In short: (§3)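 Liver microsomes (rat or human) incubated with compound and NADPH for 1 h; percent of parent remaining. Table footnote gives 10 μM compound, 1 mM NADPH, 1 mg/mL protein; text gives 1 μM substrate, 1 mg/mL protein.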

[8] = Metabolic stability in rat liver microsomes assessed as compound remaining at 10 uM after 1 hr in presence of NADPH; type: ADME; details: read-out: Stability; in short: as §3
Rattus norvegicus [9] = test: Normalized AUC in rat whole blood assessed as 3-(trifluoromethyl)-benzenesulfonamide level at 3 mg/kg, po; type: ADME, organism-based; design: dose 3 mg/kg, route oral; details: in vivo
In short: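 Rats given a single 3 mg/kg oral dose of parent; whole-blood levels of parent and sulfonamide metabolite followed over time, n = 2 rats. Metabolite AUC normalized to dose (μM·h·kg/mg).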

Rattus norvegicus [10] = test: Normalized AUC in rat whole blood at 3 mg/kg, po; type: ADME, organism-based; design: dose 3 mg/kg, route oral; details: in vivo
In short: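 Rats dosed 3 mg/kg orally and 1 mg/kg intravenously; PK parameters derived from whole-blood concentrations. Normalized oral AUC given in μM·h·kg/mg, clearance in mL/min/kg, plus half-life and oral bioavailability.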

[11] = target: T2, Voltage-dependent N-type calcium channel subunit alpha-1B; test: Inhibition of Cav2.2-mediated calcium influx in HEK cells at 10 uM by FLIPR assay relative to control; type: cell-based; details: HEK293, 1 uM, in the assay text read “at 1 uM” for “at 10 uM”; in short: as §1
Target sequence in this assay (Q00975 whole entry, looked up): as the sequence (Q00975 whole entry) above

Chain of CYP3A4 (P08684 whole entry): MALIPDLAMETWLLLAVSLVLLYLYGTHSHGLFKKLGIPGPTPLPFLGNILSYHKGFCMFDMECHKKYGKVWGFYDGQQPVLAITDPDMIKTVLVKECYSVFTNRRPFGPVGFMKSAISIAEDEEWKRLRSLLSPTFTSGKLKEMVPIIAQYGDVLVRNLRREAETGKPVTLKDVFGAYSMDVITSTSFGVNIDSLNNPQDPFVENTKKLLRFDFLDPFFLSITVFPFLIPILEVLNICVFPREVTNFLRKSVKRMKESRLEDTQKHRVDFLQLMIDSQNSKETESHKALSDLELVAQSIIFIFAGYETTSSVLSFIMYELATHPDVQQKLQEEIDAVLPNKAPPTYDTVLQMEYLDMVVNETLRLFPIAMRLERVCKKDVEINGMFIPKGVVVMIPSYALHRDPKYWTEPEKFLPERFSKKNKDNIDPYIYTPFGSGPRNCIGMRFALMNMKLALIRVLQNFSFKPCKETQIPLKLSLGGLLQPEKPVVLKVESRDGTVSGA
Chain of hERG (KCNH2) (Q12809 whole entry): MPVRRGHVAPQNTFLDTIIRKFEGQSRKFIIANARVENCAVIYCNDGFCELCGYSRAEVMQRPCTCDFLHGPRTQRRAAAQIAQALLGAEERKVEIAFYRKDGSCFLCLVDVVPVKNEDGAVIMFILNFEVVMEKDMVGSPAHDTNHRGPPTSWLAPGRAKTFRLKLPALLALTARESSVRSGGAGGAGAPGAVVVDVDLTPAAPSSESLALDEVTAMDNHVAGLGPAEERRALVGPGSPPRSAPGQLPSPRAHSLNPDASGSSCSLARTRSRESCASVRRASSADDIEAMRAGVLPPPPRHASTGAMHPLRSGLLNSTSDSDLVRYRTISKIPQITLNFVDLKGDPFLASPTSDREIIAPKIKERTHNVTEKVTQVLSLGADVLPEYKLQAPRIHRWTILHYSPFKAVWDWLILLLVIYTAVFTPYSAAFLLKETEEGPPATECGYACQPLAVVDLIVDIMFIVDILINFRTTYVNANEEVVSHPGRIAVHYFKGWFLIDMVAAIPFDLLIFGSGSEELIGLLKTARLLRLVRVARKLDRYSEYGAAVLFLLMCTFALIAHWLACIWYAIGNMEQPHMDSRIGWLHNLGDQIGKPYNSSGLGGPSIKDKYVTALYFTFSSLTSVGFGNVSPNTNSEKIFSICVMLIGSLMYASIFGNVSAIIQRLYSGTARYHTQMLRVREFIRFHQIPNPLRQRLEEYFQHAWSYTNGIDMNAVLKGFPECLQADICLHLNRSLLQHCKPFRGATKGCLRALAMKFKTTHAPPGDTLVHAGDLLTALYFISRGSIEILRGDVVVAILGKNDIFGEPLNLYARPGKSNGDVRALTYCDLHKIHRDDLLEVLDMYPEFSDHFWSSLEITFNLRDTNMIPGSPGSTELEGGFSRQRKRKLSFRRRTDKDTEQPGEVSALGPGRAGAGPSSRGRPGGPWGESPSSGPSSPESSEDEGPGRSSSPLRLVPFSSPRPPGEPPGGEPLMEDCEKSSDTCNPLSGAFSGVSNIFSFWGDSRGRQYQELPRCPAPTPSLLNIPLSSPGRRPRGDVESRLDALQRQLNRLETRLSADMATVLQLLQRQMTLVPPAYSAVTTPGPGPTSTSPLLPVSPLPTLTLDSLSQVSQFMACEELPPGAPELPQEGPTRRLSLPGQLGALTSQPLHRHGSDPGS

Compound | inhibition at 10 µM (CYP3A4) [%] | inhibition at 10 µM (hERG (KCNH2)) [%] | EC50 [1] [nM] | IC50 [2] [nM] | Drug metabolism (Liver microsome [5]) [µM] | Drug metabolism (Liver microsome [6]) [µM] | further results
NC(=O)c1ccc(C(=O)N2CCC(N(C3CC3)S(=O)(=O)c3cccc(C(F)(F)F)c3)CC2)c(OC(F)(F)F)c1 | 60 | 41 | > 10000 | 390 |  |  | 
CS(=O)(=O)c1ccc(C(=O)N2CCC(N(C3CC3)S(=O)(=O)c3cccc(C(F)(F)F)c3)CC2)c(Cl)c1 | 78 | 32 | 10800 | 290 |  |  | 
CS(=O)(=O)c1ccc(F)cc1C(=O)N1CCC(N(C2CC2)S(=O)(=O)c2cccc(C(F)(F)F)c2)CC1 | 75 |  |  |  | 0.03 | 0.01 | Efficacy (Rattus norvegicus [3]): 38%; Efficacy (Rattus norvegicus [4]): 43%
C[C@H]1[C@H](N(C2CC2)S(=O)(=O)c2cccc(C(F)(F)F)c2)CN1C(=O)c1cc(F)ccc1S(C)(=O)=O (racemic) |  |  |  | 430 |  |  | 
CS(=O)(=O)c1cc(C(F)(F)F)ccc1C(=O)N1CCC(N(C2CC2)S(=O)(=O)c2cccc(C(F)(F)F)c2)CC1 | 78 | 43 | 4300 | 27 |  |  | 
CS(=O)(=O)c1ccc(C(=O)N2CCC3(CCN(S(=O)(=O)c4cccc(C(F)(F)F)c4)CC3)C2)c(C(F)(F)F)c1 |  |  |  | 310 | 5.13 | 0.18 | remaining at 1 h, 10 µM [7]: 4.2%; remaining at 1 h, 10 µM [8]: 3.8%
CS(=O)(=O)c1ccc(C(=O)N2CC(N(C3CC3)S(=O)(=O)c3cccc(C(F)(F)F)c3)C2)c(C(F)(F)F)c1 |  |  |  | 270 | 0.45 | 0.04 | remaining at 1 h, 10 µM [7]: 78%; remaining at 1 h, 10 µM [8]: 72%
CS(=O)(=O)c1ccc(Cl)c(C(=O)N2CCC(N(C3CC3)S(=O)(=O)c3cccc(C(F)(F)F)c3)CC2)c1 | 69 | 49 | 2700 | 340 |  |  | 
CC1(N(C2CC2)S(=O)(=O)c2cccc(C(F)(F)F)c2)CCN(C(=O)c2cc(F)ccc2S(C)(=O)=O)CC1 |  |  |  | 710 | 0.04 | 0.06 | 
CS(=O)(=O)c1ccc(F)cc1C(=O)N1CCC(N(C2CC2)S(=O)(=O)c2cccc(C(F)(F)F)c2)C1 (racemic) |  |  |  | 370 |  |  | 
C[C@@H]1[C@H](N(C2CC2)S(=O)(=O)c2cccc(C(F)(F)F)c2)CN1C(=O)c1cc(F)ccc1S(C)(=O)=O (racemic) |  |  |  | 380 |  |  | 
C[C@H]1[C@H](N(C2CC2)S(=O)(=O)c2cccc(C(F)(F)F)c2)CN1C(=O)c1ccc(S(C)(=O)=O)cc1Cl (racemic) |  |  |  | 48 | 0.83 | 0.11 | AUC/dose (Rattus norvegicus [9]): 64 µM·kg·h/mg; AUC/dose (Rattus norvegicus [10]): 0.017 µM·kg·h/mg; remaining at 1 h, 10 µM [7]: 5.3%; remaining at 1 h, 10 µM [8]: 4.7%
CS(=O)(=O)c1ccc(C(=O)N2CCC(N(C(=O)c3cccc(C(F)(F)F)c3)C3CC3)CC2)c(OC(F)(F)F)c1 |  |  |  |  |  |  | inhibition [11]: 48%
NC(=O)c1ccc(C(=O)N2CCC(N(C3CC3)S(=O)(=O)c3cccc(C(F)(F)F)c3)CC2)c(C(F)(F)F)c1 | 61 | 32 | 1900 | 760 |  |  | 
CC(C1CCN(C(=O)c2ccc(S(C)(=O)=O)cc2OC(F)(F)F)CC1)S(=O)(=O)c1cccc(C(F)(F)F)c1 (stereo in doubt; 30 en-1) |  |  |  | 88 |  |  | 
